From ChEMBL document CHEMBL3525906, “A comprehensive assessment of repaglinide metabolic pathways: impact of choice of in vitro system and relative enzyme contribution to in vitro clearance” (Drug Metab Dispos, 2012)

Key:
Liver microsome [1] = assay: Drug metabolism in human liver microsomes assessed as 3'-hydroxy repaglinide formation measured per mg of protein at 0.5 to 150 uM by LC-MS/MS method; format: ADME
[2] = Drug metabolism in human hepatic S9 fraction assessed as 3'-hydroxy repaglinide formation measured per mg of protein at 0.5 to 150 uM by LC-MS/MS method; format: ADME, Liver; details: s9, 150 µM
Liver microsome [3] = assay: Drug metabolism in human liver microsomes assessed as 3'-hydroxy repaglinide formation by LC-MS/MS method; format: ADME
[4] = Drug metabolism in human hepatic S9 fraction assessed as 3'-hydroxy repaglinide formation by LC-MS/MS method; format: ADME, Liver
Cytochrome P450 3A5 [5] = molecular target: T1, Cytochrome P450 3A5 (Homo sapiens, UniProt P20815); assay: Activity of human recombinant CYP3A5 expressed in insect cells assessed as enzyme-mediated 3'-hydroxy repaglinide formation by LC-MS/MS method; format: ADME
Outline: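 Recombinant P450 (CYP2C8 50, CYP3A4 30, CYP3A5 100; units not given) incubated 10 min at 37°C with repaglinide (8 concentrations, 0.5–150 μM) in 0.1 M phosphate pH 7.4, 10 mM MgCl2, NADPH-regenerating system (1 mM NADP+, isocitrate/isocitrate dehydrogenase). Quenched with ice-cold methanol plus indomethacin internal standard. M1, M2, M4 quantified by LC-MS/MS against authentic standards. Michaelis-Menten fit; mean ± SD, n=3.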

[6] = Unbound intrinsic clearance in human hepatic S9 fraction assessed as 3'-hydroxy repaglinide formation measured per mg of protein at 0.5 to 150 uM by LC-MS/MS method; format: ADME, tissue-based, Liver; details: s9, 150 µM
Cytochrome P450 2C8 [7] = molecular target: T2, Cytochrome P450 2C8 (Homo sapiens, UniProt P10632); assay: Unbound intrinsic clearance in human recombinant CYP2C8 expressed in insect cells assessed as enzyme-mediated 3'-hydroxy repaglinide formation per nanomole of protein at 0.5 to 150 uM by LC-MS/MS method; format: ADME
T2 sequence (P10632 whole entry): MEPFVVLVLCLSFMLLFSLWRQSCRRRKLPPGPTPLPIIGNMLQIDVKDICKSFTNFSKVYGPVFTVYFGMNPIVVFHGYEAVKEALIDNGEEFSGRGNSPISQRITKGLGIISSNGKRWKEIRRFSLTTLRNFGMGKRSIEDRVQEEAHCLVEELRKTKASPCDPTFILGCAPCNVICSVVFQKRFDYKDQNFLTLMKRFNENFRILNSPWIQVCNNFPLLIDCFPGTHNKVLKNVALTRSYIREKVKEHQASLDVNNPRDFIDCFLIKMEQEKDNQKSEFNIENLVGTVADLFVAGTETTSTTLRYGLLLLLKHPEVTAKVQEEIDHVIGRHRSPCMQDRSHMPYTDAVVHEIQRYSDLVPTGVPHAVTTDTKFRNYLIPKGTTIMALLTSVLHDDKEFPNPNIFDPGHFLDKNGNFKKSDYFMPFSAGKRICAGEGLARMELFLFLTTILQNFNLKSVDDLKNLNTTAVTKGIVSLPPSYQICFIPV

[8] = Fraction metabolism via UGT in human hepatocytes; format: ADME, cell-based, Hepatocyte
Cytochrome P450 2C8 [9] = molecular target: T2, Cytochrome P450 2C8; assay: Fraction metabolism via CYP2C8 in human hepatic S9 fraction; format: ADME, Liver
[10] = Fraction metabolism via UGT in human hepatic S9 fraction; format: ADME, Liver
Cytochrome P450 3A4 [11] = molecular target: T3, Cytochrome P450 3A4 (Homo sapiens, UniProt P08684); assay: Fraction metabolism via CYP3A4 in human liver microsomes; format: ADME
Homo sapiens [12] = species on record: Homo sapiens; assay: Drug metabolism in variable SLCO1B1 genotype containing human patient assessed as fold change in metabolite M2/M4 AUC ratio at 0.25 mg co-treated with gemfibrozil relative to gemfibrozil non-treated patient; format: ADME, organism-based; details: in vivo
Homo sapiens [13] = species on record: Homo sapiens; assay: Ratio of AUC in human patient at 0.25 mg to AUC in human patient at 0.25 mg co-treated with gemfibrozil and itraconazole; format: ADME, organism-based; details: in vivo
Homo sapiens [14] = species on record: Homo sapiens; assay: Ratio of AUC in human patient at 0.25 mg to AUC in human patient at 0.25 mg co-treated with gemfibrozil on various time intervals; format: ADME, organism-based; details: in vivo
Homo sapiens [15] = species on record: Homo sapiens; assay: Ratio of AUC in human patient at 0.25 mg to AUC in human patient at 0.25 mg co-treated with telithromycin; format: ADME, organism-based; details: in vivo
Homo sapiens [16] = species on record: Homo sapiens; assay: Ratio of AUC in human patient at 0.25 mg to AUC in human patient at 0.25 mg co-treated with telithromycin and montelukast; format: ADME, organism-based; details: in vivo
Homo sapiens [17] = species on record: Homo sapiens; assay: Ratio of AUC in human patient at 0.25 mg to AUC in human patient at 0.25 mg co-treated with clarithromycin; format: ADME, organism-based; details: in vivo
Homo sapiens [18] = species on record: Homo sapiens; assay: Ratio of AUC in human patient at 0.25 mg to AUC in human patient at 0.25 mg co-treated with trimethoprim; format: ADME, organism-based; details: in vivo
Homo sapiens [19] = species on record: Homo sapiens; assay: Ratio of AUC in human patient at 0.25 mg to AUC in human patient at 0.25 mg co-treated with cyclosporine; format: ADME, organism-based; details: in vivo
Homo sapiens [20] = species on record: Homo sapiens; assay: Drug metabolism in human patient assessed as fold change in metabolite M2/M1 AUC ratio at 0.25 mg co-treated with atorvastatin relative to atorvastatin non-treated patient; format: ADME, organism-based; details: in vivo
Homo sapiens [21] = species on record: Homo sapiens; assay: Drug metabolism in variable SLCO1B1 genotype containing human patient assessed as fold change in metabolite M2/M1 AUC ratio at 0.25 mg co-treated with gemfibrozil relative to gemfibrozil non-treated patient; format: ADME, organism-based; details: in vivo
Homo sapiens [22] = species on record: Homo sapiens; assay: Drug metabolism in human patient assessed as fold change in metabolite M2/M1 AUC ratio at 0.25 mg co-treated with telithromycin relative to telithromycin non-treated patient; format: ADME, organism-based; details: in vivo
Cytochrome P450 3A4 [23] = molecular target: T3, Cytochrome P450 3A4; assay: Unbound intrinsic clearance in human recombinant CYP3A4 expressed in insect cells assessed as enzyme-mediated 2-despiperidyl-2-amino repaglinide formation per nanomole of protein at 0.5 to 150 uM by LC-MS/MS method; format: ADME
Cytochrome P450 3A5 [24] = molecular target: T1, Cytochrome P450 3A5; assay: Unbound intrinsic clearance in human recombinant CYP3A5 expressed in insect cells assessed as enzyme-mediated 2-despiperidyl-2-amino repaglinide formation per nanomole of protein at 0.5 to 150 uM by LC-MS/MS method; format: ADME
[25] = Drug metabolism in human hepatocytes assessed as glucuronide formation by LC-MS/MS method; format: ADME, cell-based, Hepatocyte
Liver microsome [26] = assay: Drug metabolism in human liver microsomes assessed as glucuronide formation by LC-MS/MS method; format: ADME
[27] = Drug metabolism in human hepatic S9 fraction assessed as glucuronide formation by LC-MS/MS method; format: ADME, Liver
Liver microsome [28] = assay: Unbound intrinsic clearance in human liver microsomes assessed as glucuronide formation measured per mg of protein at 0.5 to 150 uM by LC-MS/MS method; format: ADME
[29] = Unbound intrinsic clearance in human hepatic S9 fraction assessed as glucuronide formation measured per mg of protein at 0.5 to 150 uM by LC-MS/MS method; format: ADME, tissue-based, Liver; details: s9, 150 µM
[30] = Drug metabolism in human hepatic S9 fraction assessed as 2-despiperidyl-2-(5-carboxypentylamine) repaglinide formation measured per mg of protein at 0.5 to 150 uM by LC-MS/MS method; format: ADME, Liver; details: s9, 150 µM
[31] = Drug metabolism in human hepatic S9 fraction assessed as 2-despiperidyl-2-(5-carboxypentylamine) repaglinide formation by LC-MS/MS method; format: ADME, Liver
[32] = Unbound intrinsic clearance in human hepatic S9 fraction assessed as 2-despiperidyl-2-(5-carboxypentylamine) repaglinide formation measured per mg of protein at 0.5 to 150 uM by LC-MS/MS method; format: ADME, tissue-based, Liver; details: s9, 150 µM

T1 sequence (P20815 whole entry): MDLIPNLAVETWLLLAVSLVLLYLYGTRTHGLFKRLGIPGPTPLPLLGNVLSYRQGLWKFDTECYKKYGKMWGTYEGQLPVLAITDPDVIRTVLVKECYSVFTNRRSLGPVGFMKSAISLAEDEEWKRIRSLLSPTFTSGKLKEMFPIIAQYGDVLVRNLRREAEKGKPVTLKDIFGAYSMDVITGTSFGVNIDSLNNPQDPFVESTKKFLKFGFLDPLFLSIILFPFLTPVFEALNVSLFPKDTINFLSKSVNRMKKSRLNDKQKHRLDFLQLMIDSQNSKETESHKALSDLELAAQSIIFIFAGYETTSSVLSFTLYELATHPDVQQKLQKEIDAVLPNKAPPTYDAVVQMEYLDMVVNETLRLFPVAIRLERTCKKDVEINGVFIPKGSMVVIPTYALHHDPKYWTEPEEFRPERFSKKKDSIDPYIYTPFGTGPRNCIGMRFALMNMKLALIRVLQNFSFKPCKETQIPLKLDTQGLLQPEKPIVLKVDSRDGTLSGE
T3 sequence (P08684 whole entry): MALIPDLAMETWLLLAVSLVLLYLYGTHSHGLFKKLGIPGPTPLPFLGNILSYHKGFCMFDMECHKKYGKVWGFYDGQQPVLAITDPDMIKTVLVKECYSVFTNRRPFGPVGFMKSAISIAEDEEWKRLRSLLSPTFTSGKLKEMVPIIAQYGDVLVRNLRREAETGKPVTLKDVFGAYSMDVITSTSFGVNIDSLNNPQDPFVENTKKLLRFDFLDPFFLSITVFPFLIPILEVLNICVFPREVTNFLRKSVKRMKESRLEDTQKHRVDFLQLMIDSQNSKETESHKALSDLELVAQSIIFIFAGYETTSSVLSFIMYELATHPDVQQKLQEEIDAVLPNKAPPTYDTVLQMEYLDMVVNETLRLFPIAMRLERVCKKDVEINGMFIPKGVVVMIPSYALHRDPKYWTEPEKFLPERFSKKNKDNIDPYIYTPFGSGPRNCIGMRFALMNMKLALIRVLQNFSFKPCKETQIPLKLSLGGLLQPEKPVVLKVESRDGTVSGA

## CCOc1cc(CC(=O)N[C@@H](CC(C)C)c2ccccc2N2CCCCC2)ccc1C(=O)O [REPAGLINIDE]
Liver microsome [1]
  Vmax: 130 pmol/min/mg
[2]
  Vmax: 18 pmol/min/mg
Liver microsome [3]
  Km: 9 µM
[4]
  Km: 13 µM
Cytochrome P450 3A5 [5]
  Km: ≥ 150 µM
[6]
  CL free: 2.7 µL/min/mg
Cytochrome P450 2C8 [7]
  CL free: 70 µL/min/nmol
[8]
  Fm: 0.02
Cytochrome P450 2C8 [9]
  Fm: 0.41
[10]
  Fm: 0.2
Cytochrome P450 3A4 [11]
  Fm: 0.2
Homo sapiens [12]
  fold change (FC): 6.4
Homo sapiens [13]
  Ratio: 19
Homo sapiens [14]
  Ratio: 5
Homo sapiens [15]
  Ratio: 1.8
Homo sapiens [16]
  Ratio: 1.9
Homo sapiens [17]
  Ratio: 1.4
Homo sapiens [18]
  Ratio: 1.6
Homo sapiens [19]
  Ratio: 2.4
Homo sapiens [20]
  fold change (FC): 1.05
Homo sapiens [21]
  fold change (FC): 0.38
Homo sapiens [22]
  fold change (FC): 3.9
Cytochrome P450 3A4 [23]
  CL free: 120 µL/min/nmol
Cytochrome P450 3A5 [24]
  CL free: 1.4 µL/min/nmol
[25]
  Km: 53 µM
Liver microsome [26]
  Km: 37 µM
[27]
  Km: 47 µM
Liver microsome [28]
  CL free: 5.6 µL/min/mg
[29]
  CL free: 1.8 µL/min/mg
[30]
  Vmax: 94 pmol/min/mg
[31]
  Km: 47 µM
[32]
  CL free: 3.7 µL/min/mg
